Active and inactive are the calls of the source. The calls are words filed in the database; no cut-off is given here.

Series [1] is described as follows: Drug level in Sprague-Dawley rat heart at 30 mg/kg, ip measured at 90 mins by LC-MS/MS analysis. It is filed as ADME, organism-based. Conditions: read-out: Drug uptake. In a few lines: (§1)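 Rats given a single ip injection, 20 mg/kg (0.04 mmol) of CDDO-Me or 30 mg/kg (0.04 mmol) of the prodrug; heart, kidney and liver collected over time; parent compound and liberated CDDO-Me measured by LC-MS/MS.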

Series [2] can be described thus: Drug level in Sprague-Dawley rat kidney at 30 mg/kg, ip measured at 90 mins by LC-MS/MS analysis. It is filed as ADME, organism-based. Conditions: read-out: Drug uptake. Summed up:
as §1

In series [3] the target is Kelch-like ECH-associated protein 1 (Homo sapiens) (UniProt Q14145). The series is described as follows: Inhibition of Keap1/Nrf2 (unknown origin) interaction transfected in HEK293 cells assessed as increase in cytosolic HO-1 levels after 48 hrs by Western blot analysis. Type of series: cell-based. Summed up:
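HEK293 cells grown in high-glucose DMEM with 10% FBS were treated in triplicate at 200 or 1000 nM for 48 h. Nuclear and cytosolic Nrf2, HO-1 and cytoplasmic NQO1 were measured by western blot with specific antibodies, with TBP and β-actin among the probed proteins. The nuclear/cytosolic Nrf2 ratio was derived from these blots. Three independent experiments, mean ± SD.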

Series [4] concerns Mus musculus. Put plainly: Renoprotective activity in db/db mouse assessed as reduction in thickening of capillary walls in glomeruli at 1 to 2 mg/kg, ip administered trice per week for 12 consecutive weeks measured at 11 weeks post dose by H/E-staining based microscopic analysis. It is filed as functional, organism-based. Summed up:
(§2)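 Male db/db mice, 8 weeks old, were randomized and dosed i.p. three times weekly for 12 weeks (vehicle: 5% Tween-80 in 0.9% saline; n = 6 per group). Kidneys were fixed in 4% PFA and paraffin-embedded. 5 μm sections were stained with HE, PAS or Masson's trichrome and examined at ×400.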

In series [5] the test system is Mus musculus. The series is described as follows: Antidiabetic nephropathic activity in db/db mouse assessed as reduction in urinary albumin at 1 to 2 mg/kg, ip administered thrice per week for 12 consecutive weeks measured at 24 hrs post 11 week administration. It is filed as functional, organism-based. In a few lines:
(§3)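 Male db/db mice, 8 weeks old, randomized; ip vehicle (5% Tween-80 in 0.9% saline) or drug three times weekly for 12 weeks, n = 6 per group. After 11 weeks, 24 h urine collected for volume, albumin and creatinine, with UACR calculated; blood then sampled for plasma BUN and uric acid. Mean ± SD, one-way ANOVA with Tukey test.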

The test system of another series is Kidney. Put plainly: In vivo drug metabolism in Sprague-Dawley rat assessed as CDDO-Me formation in kidney at 30 mg/kg, ip measured at 90 mins by LC-MS/MS analysis. It is filed as ADME, organism-based. Conditions: 1.5 h. Summed up: as §1
Series [6] concerns Mus musculus. Put plainly: Renoprotective activity in db/db mouse assessed as reduction in mesangial expansion at 1 to 2 mg/kg, ip administered trice per week for 12 consecutive weeks measured at 11 weeks post dose by TEM microscopic analysis. It is filed as functional, organism-based. Summed up: (§4)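 Male db/db mice (8 weeks old) were dosed i.p. three times weekly for 12 weeks in 5% Tween-80/0.9% saline, n = 6. Kidney tissue was fixed in 3% glutaraldehyde, cut into 80 nm ultrathin sections and examined by TEM. GBM thickness was measured at 30 random locations from three sections per kidney and averaged per mouse.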

In series [7] the test system is Mus musculus. Put plainly: Toxicity in db/db mouse assessed as change in body weight at 1 to 2 mg/kg, ip administered thrice per week for 12 consecutive weeks measured every other day. Type of series: organism-based. Conditions: in vivo. In a few lines: (§5)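 Male db/db mice (8 weeks old, specific pathogen-free, normal chow and filtered water ad libitum) were randomized and dosed i.p. three times weekly for 12 consecutive weeks; vehicle was 5% Tween-80 in 0.9% saline. Body weight and food and water consumption were recorded every other day.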

The subject of series [8] is Mus musculus. The series is described as follows: Renoprotective activity in db/db mouse assessed as reduction in glomerular basement thickening at 1 to 2 mg/kg, ip administered trice per week for 12 consecutive weeks measured at 11 weeks post dose by TEM microscopic analysis. Type of series: functional, organism-based. Summed up: as §4
Series [9] concerns Mus musculus. Put plainly: Toxicity in db/db mouse assessed as effect on water consumption at 1 to 2 mg/kg, ip administered thrice per week for 12 consecutive weeks measured every other day. Conditions: in vivo. It is filed as organism-based. In a few lines:
as §5

Another series has as its target hERG (KCNH2) (Homo sapiens, UniProt Q12809). Put plainly: Inhibition of human ERG expressed in CHO cells at 200 uM at -80 mV holding potential by patch clamp assay relative to control. It is filed as cell-based. Conditions: CHO cells expressing human ERG. On the technique in general: The patch-clamp technique gives a direct electrical read-out from membranes.
For series [10], the system named is Mus musculus. The series is described as follows: Anti-diabetic nephropathic activity in db/db mouse assessed as reduction in urinary albumin at 0.65 mg/kg, ip administered trice per week for 12 consecutive weeks measured at 24 hrs post 11 week administration. It is filed as functional, organism-based. Summed up:
as §3

Series [11] relates to Mus musculus. The series is described as follows: Antidiabetic nephropathic activity in db/db mouse assessed as increase in urinary creatinine at 0.65 mg/kg, ip administered thrice per week for 12 consecutive weeks measured at 24 hrs post 11 week administration. It is filed as functional, organism-based. Summed up:
as §3

Series [12] can be described thus: Drug level in Wistar rat kidney homogenates treated with 1-Hydroxyl-2-cyano-3-(4-(methyl-L-glutaminate-N5-yl)-benzyloxy)-12-oxo-oleana-2(3),9(11)-dien-28-oic Acid Methyl Ester assessed as GGT-mediated metabolite formation at 100 uM after 8 hrs by HPLC analysis. Type of series: ADME, tissue-based. Conditions: tissue homogenate. In a few lines:
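Plasma, and kidney and liver homogenates in PBS, from three Wistar rats; substrate added at 100 μM at 37 °C; metabolite measured by HPLC every 60 min for 8 h; mean ± SD of three experiments.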

The test system of series [13] is Mus musculus. Put plainly: Renoprotective activity in db/db mouse assessed as […] in number of intraglomerular mesangial cells at 0.65 mg/kg, ip administered trice per week for 12 consecutive weeks measured at 11 weeks post dose by H/E-staining based microscopic analysis. Type of series: functional, organism-based. Summed up: as §2
For series [14], the system named is Mus musculus. Put plainly: Toxicity in db/db mouse assessed as effect on food consumption at 0.65 mg/kg, ip administered trice per week for 12 consecutive weeks measured every other day. It is filed as organism-based. Conditions: in vivo. Summed up:
as §5

Series [15] in a line: Drug level in Sprague-Dawley rat liver at 20 mg/kg, ip measured at 90 mins by LC-MS/MS analysis. Conditions: read-out: Drug uptake. It is filed as ADME, organism-based. In a few lines: as §1
A short description of series [16]: Drug level in Krebs buffer treated with 1-Hydroxyl-2-cyano-3-(4-(methyl-L-glutaminate-N5-yl)-benzyloxy)-12-oxo-oleana-2(3),9(11)-dien-28-oic Acid Methyl Ester assessed as bovine kidney GGT-mediated metabolite formation at 100 uM at pH 7.4 after 8 hrs by HPLC analysis. Type of series: ADME, Bos taurus. Conditions: cattle, pH 7.4, 8 h. In a few lines: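 Substrate at 100 μM in Krebs buffer, pH 7.4, 37 °C, with GGT (1 U/mL) and Gly-Gly acceptor (5 mM) for 8 h, in triplicate; acetonitrile (2 volumes) added, enzyme removed by centrifugation, products by HPLC.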

Series [17] concerns Mus musculus. Put plainly: Anti-diabetic nephropathic activity in db/db mouse assessed as reduction in urine albumin to creatinine ratio at 0.65 mg/kg, ip administered trice per week for 12 consecutive weeks measured at 24 hrs post 11 week administration. Type of series: functional, organism-based. In a few lines: as §3
Series [18] relates to Mus musculus. Put plainly: Anti-diabetic nephropathic activity in db/db mouse assessed as reduction in 24 hr urine volume at 0.65 mg/kg, ip administered trice per week for 12 consecutive weeks measured at 11 weeks post dose. It is filed as functional, organism-based. Summed up:
as §3

Series [19] relates to Mus musculus. The series is described as follows: Cardioprotective activity in C57BL/6 db/db mouse assessed as reduction in apoptotic cardiomyocyte levels at 0.65 mg/kg, ip administered for 12 weeks by TUNNEL assay. It is filed as functional, organism-based. Summed up: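 db/db mice, 8 weeks old, with C57BL/6 controls; ip vehicle or drug for 12 weeks, n = 6 per group. Heart sections (5 μm) from paraformaldehyde-fixed, paraffin-embedded tissue analysed by TUNEL; percentage of apoptotic cardiomyocytes from three sections per mouse; mean ± SD from two separate experiments.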

Chain of hERG (KCNH2) (Q12809 whole entry): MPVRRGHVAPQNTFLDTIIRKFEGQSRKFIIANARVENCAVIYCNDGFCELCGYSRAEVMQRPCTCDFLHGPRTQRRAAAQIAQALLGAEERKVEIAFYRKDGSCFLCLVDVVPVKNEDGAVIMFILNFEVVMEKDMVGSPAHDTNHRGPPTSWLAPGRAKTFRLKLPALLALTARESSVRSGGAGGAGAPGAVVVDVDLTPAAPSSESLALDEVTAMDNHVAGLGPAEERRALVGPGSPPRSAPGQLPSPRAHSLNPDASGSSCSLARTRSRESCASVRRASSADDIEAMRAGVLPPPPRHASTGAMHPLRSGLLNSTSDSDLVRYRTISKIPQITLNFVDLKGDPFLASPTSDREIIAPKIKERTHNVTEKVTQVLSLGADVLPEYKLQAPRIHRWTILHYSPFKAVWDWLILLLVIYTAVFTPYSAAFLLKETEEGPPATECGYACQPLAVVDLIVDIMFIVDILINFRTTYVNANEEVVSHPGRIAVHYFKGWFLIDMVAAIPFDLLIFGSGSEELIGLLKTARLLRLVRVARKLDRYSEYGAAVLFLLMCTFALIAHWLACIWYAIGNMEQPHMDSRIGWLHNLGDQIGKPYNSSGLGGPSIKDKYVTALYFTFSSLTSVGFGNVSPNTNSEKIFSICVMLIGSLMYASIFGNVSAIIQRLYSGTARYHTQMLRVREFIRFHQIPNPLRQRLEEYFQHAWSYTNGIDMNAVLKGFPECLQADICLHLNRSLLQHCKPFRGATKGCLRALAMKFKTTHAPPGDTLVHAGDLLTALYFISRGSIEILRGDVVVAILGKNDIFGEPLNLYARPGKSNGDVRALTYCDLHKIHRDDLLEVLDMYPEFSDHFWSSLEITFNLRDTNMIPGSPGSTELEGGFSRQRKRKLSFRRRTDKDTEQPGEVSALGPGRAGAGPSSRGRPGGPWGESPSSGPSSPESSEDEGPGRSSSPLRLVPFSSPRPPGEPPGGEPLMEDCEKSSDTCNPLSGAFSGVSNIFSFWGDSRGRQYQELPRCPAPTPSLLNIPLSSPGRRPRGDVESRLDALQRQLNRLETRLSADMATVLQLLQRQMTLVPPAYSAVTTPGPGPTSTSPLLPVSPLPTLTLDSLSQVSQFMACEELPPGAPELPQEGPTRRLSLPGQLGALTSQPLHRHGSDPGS
Chain of Kelch-like ECH-associated protein 1 (Homo sapiens) (Q14145 whole entry): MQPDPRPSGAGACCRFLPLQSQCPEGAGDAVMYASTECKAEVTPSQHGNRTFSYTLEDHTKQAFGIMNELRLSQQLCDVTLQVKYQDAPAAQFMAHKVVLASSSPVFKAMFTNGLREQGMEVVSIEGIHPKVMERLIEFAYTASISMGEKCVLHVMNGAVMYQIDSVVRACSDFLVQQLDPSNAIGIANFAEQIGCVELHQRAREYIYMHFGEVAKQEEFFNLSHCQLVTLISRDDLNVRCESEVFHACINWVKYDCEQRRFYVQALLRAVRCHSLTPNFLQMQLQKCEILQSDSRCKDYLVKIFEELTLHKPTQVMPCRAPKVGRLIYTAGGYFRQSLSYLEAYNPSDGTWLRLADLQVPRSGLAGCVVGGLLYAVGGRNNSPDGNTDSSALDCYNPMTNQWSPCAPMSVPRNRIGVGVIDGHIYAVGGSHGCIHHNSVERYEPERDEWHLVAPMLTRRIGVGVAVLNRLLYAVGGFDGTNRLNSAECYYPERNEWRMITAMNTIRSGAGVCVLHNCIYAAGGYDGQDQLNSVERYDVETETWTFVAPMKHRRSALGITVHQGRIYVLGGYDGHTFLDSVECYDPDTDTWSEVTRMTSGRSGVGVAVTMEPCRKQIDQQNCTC

What is called inhibition is the relative decrease from the control value, in per cent. On to `COC(=O)[C@@H](N)CCC(=O)Nc1ccc(COC2=C(C#N)[C@H](O)[C@]3(C)C4=CC(=O)[C@@H]5[C@@H]6CC(C)(C)CC[C@]6(C(=O)OC)CC[C@@]5(C)[C@]4(C)CC[C@H]3C2(C)C)cc1`, for which the values for the concentration at 1.5 h in series [1] and in [2] were 1310 ng/g and 800 ng/g, respectively. Also, in [3], the inhibition result was “Dose-dependent effect”. The result with Mus musculus [4], with Mus musculus [5], with Mus musculus [6] and in the series with Mus musculus [8] was Active. For the same molecule, in the series on Kidney, the Drug metabolism amounted to 0.18 µg/g. The Activity result in the series with Mus musculus [7] and with Mus musculus [9] was “Non-Toxic” each time. The molecule also yielded an inhibition at 200 µM on hERG (KCNH2) of 36.1%.

For `COC(=O)[C@]12CCC(C)(C)C[C@H]1[C@H]1C(=O)C=C3[C@@]4(C)C=C(C#N)C(=O)C(C)(C)[C@@H]4CC[C@@]3(C)[C@]1(C)CC2` [BARDOXOLONE METHYL], the result with Mus musculus [10], in the series with Mus musculus [11], in the series with Mus musculus [13], in the series with Mus musculus [17] and in the series on Mus musculus [18] was Active. For the same molecule, the Drug metabolism entry in series [12] and in [16] was “Metabolite_Detected” each time. Moreover, the Activity result in the series with Mus musculus [14] is listed as “Non-Toxic”. Further, the concentration at 1.5 h in series [15] turned out to be 1550 ng/g. For the same molecule, in the series with Mus musculus [19], the result was inactive.

The values are drawn from ChEMBL document CHEMBL4017544 (J Med Chem, 2017).
